Source: publication PMC4539048 (Science translational medicine, 2015)
Values after ≈ are worked out from the molar mass of the structure shown. Values joined by “and” are separate entries in the source; they are usually repeats but may differ in a detail not shown here. Equal values may be shown once.

How the values were obtained:
P. falciparum 3D7 = experiment: In vitro killing curves / 48 h growth assay, P. falciparum 3D7 blood stage; type: cell-based
[1] = test system: P. falciparum Dd2 and resistant clones; experiment: microbe, parasite or virus in culture; type: cell-based; conditions: Plasmodium falciparum, DD2|DSM265, read-out: DSM265 Dd2 EC50, Dd2/wt
P. falciparum parasites = experiment: Drug combination, fixed-ratio isobologram method; type: cell-based; conditions: artemisinin derivatives, OZ439, chloroquine, piperaquine, pyronaridine, mefloquine, lumefantrine, atovaquone, proguanil, P218, pyrimethamine
Caco-2 permeability = type: in vitro ADME; conditions: human, Caco-2
Caco-2 cell monolayers = experiment: Caco-2 permeability; type: in vitro ADME
[2] = Plasma protein binding, mouse; type: in vitro ADME
[3] = Intravenous pharmacokinetics in monkeys and dogs; type: in vivo; conditions: male (dogs), female (monkeys), macaque (monkeys), beagle (dogs), monkey, dog, plasma
In short: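 Male beagle dogs and female macaque monkeys received a single intravenous dose. Blood was collected into anticoagulant tubes and plasma was separated by centrifugation. Parent compound and metabolites were quantified by LC/MS. Typically 2–6 animals were used per study, with standard deviation given where n>2.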

[4] = target: human ether-a-go-go related gene (hERG) K+ channel (Homo sapiens, UniProt Q12809); experiment: hERG patch clamp assay; type: cell-based
Sequence of human ether-a-go-go related gene (hERG) K+ channel (Q12809 whole entry): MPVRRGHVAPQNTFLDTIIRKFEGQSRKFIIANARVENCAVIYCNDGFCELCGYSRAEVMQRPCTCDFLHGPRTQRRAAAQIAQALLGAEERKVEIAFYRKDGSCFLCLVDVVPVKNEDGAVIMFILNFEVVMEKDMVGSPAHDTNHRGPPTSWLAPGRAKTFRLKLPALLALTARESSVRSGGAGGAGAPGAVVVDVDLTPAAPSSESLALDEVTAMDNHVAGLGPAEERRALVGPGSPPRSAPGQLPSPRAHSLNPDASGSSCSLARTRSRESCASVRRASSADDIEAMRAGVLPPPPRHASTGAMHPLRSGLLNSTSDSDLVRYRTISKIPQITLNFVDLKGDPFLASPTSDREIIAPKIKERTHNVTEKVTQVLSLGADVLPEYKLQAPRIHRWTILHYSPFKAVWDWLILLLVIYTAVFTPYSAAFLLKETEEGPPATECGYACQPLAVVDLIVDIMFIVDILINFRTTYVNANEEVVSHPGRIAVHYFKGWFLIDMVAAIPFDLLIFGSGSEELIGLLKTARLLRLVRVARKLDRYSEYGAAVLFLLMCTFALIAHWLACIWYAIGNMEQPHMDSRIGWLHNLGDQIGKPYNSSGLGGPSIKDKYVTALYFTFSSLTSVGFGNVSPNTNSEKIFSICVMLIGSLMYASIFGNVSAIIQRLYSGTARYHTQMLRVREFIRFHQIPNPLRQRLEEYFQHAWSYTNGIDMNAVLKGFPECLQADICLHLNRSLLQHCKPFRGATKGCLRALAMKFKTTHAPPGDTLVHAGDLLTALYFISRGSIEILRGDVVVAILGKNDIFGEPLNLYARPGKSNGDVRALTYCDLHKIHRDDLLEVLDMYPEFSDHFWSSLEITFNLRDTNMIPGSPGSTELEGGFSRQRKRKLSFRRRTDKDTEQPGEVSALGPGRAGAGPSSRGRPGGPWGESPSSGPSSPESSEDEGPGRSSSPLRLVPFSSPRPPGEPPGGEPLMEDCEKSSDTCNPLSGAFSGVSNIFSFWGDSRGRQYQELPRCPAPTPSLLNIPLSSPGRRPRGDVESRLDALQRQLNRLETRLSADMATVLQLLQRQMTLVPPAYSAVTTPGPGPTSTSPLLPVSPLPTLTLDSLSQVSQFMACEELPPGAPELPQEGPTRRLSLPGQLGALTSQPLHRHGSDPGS

Cc1cc(Nc2ccc(S(F)(F)(F)(F)F)cc2)n2nc(C(C)(F)F)nc2n1 [DSM265, 2-(1,1-difluoroethyl)-5-methyl-[N-[4-(pentafluorosulfanyl)phenyl]1,2,4]triazolo[1,5-a]pyrimidin-7-amine]
EC50 (P. falciparum 3D7; Plasmodium falciparum, 3D7, 48 h, read-out: P. falciparum 3D7 in vitro growth assay EC50): 4.6 ng/mL (≈ 11.1 nM) | lag-phase prior to parasite killing (P. falciparum 3D7; at 1xEC50): 96 h | lag-phase prior to parasite killing (P. falciparum 3D7; at 3xEC50 and above): 24 to 48 h | Unbound in vitro MPC (kill assay) (P. falciparum 3D7; corrected with fraction unbound in 0.5% Albumax II in RPMI-1640): 0.002 µg/mL and 0.0020 µg/mL | P. falciparum 3D7 in vitro MPC (kill assay) (P. falciparum 3D7; minimum parasiticidal concentration = 3xEC50): 0.014 μg/mL and 0.014 ^a μg/mL | EC50 [1]: 2.2 ng/mL (≈ 5.3 nM) | interaction with other antimalarials (P. falciparum parasites): additive | Papp A→B (Caco-2 permeability): > 300 nm/s | BCS classification (Caco-2 cell monolayers; from high permeability and low aqueous solubility): BCS Class II | substrate for Pgp and BCRP (Caco-2 cell monolayers; with verapamil and fumitremorgin C): not a substrate | fraction unbound [2]: 0.003 | half-life [3]: 10 to 45 h | IC50 [4]: 1.59 to 6.98 µM
